“And” between values parts separate entries of the source, which are not always exact repeats. Identical values can stand only once. Counter-ions that a name gives are not always drawn. Like-named read-outs stand apart in the source and are kept apart here.
How the values were obtained:
hα4β2 AChR = hα4β2 AChR (Homo sapiens, UniProt P17787+P43681); type: cell-based; settings: for hα4β2/hα3β4 IC50 ratio (selectivity): ratio using hα3β4 data of Arias et al., 2015; for IC50: read-out: IC50 (inhibitory potency)
hα7 AChR = hα7 AChR (Homo sapiens, UniProt P36544); type: cell-based; settings: for hα7/hα3β4 IC50 ratio (selectivity): ratio using hα3β4 data of Arias et al., 2015
[1] = test system: MHb (VI) neurons (endogenous α3β4* AChRs); assay: Patch-clamp recording of ACh-evoked currents from MHb; type: cell-based, mouse; settings: for Reversibility of inhibition of ACh-evoked currents after washing: 180 μM, washing 13 min ((±)-18-MC) or 10 min ((+)-catharanthine); for IC50: read-out: IC50 (inhibitory potency on ACh-evoked currents), 100 μM ACh puffs, MHb (VI) neurons, single exponential fit
Method in brief: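 Male C57BL/6J mice, 8–24 weeks. Coronal 250 μm slices through the medial habenula, recovered in oxygenated solution at 33 °C for 12 min. Neurons visualised by IR/DIC. Internal solution contained 2 mM QX-314. ACh (100 μM) puffed for 250 ms at 12 psi, with 1 μM atropine in the superfusate. Test compound at 0.07–180 μM; peak amplitudes measured before and after washout. Nonlinear least-squares fit gave IC50.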

α1β1γδ AChR = assay: Selectivity for hα3β4 over α1β1γδ AChRs; type: cell-based, human; settings: ref Arias et al., 2011
hα3β4 AChR = settings: read-out: IC50 at hα3β4 AChRs; HEK293-hα3β4 cells; ref Arias et al., 2015; cited from earlier work
[2] = target: hα3β4 AChR ([3H]ibogaine sites) (Homo sapiens, UniProt P30926+P32297); assay: [3H]ibogaine competition binding to hα3β4 AChR membranes from HEK293-hα3β4 cells
α3β4 and α4β2 AChRs = settings: 20 μM; ref Glick et al., 2002a; cited from earlier work
[3] = ref Zhang et al., 2002; Maissonneuve and Glick, 2003; cited from earlier work
[4] = hα7, inhibition of 1.0 μM (±)-epibatidine-induced Ca2+ influx

Chain of hα7 AChR (P36544 23-502): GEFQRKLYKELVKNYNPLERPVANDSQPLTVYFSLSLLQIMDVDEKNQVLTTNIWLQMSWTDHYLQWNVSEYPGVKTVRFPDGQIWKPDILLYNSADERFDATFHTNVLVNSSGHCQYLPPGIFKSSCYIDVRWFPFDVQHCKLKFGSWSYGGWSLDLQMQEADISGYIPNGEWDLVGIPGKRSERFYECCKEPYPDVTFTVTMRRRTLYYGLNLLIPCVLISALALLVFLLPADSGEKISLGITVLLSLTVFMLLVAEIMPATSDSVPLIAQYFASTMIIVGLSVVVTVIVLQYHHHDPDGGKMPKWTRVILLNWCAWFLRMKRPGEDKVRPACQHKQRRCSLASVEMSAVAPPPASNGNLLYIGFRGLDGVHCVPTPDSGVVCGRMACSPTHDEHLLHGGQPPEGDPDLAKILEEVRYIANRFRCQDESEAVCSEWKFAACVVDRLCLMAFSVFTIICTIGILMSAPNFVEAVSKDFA
Chain of hα4β2 AChR (P17787 26-502): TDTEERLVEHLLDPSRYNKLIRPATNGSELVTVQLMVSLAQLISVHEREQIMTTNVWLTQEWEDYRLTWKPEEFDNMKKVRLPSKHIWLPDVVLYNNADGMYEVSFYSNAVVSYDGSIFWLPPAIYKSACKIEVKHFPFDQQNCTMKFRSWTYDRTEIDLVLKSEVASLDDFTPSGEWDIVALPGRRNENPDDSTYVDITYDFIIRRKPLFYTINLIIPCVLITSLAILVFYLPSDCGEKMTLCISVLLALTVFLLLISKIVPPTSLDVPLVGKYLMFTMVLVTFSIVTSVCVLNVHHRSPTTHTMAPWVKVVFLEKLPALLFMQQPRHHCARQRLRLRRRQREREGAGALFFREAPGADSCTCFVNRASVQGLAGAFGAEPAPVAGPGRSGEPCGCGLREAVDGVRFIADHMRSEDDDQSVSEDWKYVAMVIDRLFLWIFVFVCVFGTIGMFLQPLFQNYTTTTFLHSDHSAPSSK
Chain of hα4β2 AChR (P43681 29-627): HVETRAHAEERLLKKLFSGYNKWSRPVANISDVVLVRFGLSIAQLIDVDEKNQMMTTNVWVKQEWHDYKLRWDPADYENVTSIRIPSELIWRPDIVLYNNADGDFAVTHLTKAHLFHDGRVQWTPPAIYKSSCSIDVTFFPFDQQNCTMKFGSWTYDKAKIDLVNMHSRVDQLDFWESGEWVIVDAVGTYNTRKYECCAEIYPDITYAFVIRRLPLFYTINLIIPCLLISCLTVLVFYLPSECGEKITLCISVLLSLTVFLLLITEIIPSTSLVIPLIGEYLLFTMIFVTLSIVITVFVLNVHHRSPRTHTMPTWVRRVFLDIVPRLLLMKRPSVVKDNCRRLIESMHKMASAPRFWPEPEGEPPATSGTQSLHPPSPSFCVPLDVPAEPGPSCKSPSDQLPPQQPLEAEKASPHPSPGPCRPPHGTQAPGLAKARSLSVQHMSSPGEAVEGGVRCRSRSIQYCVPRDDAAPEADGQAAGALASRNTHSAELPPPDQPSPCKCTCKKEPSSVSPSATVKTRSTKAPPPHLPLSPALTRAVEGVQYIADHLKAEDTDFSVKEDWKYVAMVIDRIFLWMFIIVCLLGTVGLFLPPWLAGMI
Chain of hα3β4 AChR ([3H]ibogaine sites) (P32297 32-505): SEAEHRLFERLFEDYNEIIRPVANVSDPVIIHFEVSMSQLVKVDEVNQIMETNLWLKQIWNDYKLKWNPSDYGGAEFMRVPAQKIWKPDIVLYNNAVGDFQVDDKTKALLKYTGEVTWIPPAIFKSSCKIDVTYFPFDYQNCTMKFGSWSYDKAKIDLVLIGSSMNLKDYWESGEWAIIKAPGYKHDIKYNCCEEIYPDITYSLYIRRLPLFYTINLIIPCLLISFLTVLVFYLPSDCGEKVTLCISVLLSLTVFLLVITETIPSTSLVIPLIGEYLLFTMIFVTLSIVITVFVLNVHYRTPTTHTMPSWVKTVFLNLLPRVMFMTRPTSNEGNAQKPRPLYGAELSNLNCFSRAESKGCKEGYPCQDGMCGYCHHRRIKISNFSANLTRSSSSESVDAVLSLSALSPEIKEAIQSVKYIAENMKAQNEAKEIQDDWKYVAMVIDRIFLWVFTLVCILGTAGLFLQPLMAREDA
Chain of hα3β4 AChR ([3H]ibogaine sites) (P30926 22-498): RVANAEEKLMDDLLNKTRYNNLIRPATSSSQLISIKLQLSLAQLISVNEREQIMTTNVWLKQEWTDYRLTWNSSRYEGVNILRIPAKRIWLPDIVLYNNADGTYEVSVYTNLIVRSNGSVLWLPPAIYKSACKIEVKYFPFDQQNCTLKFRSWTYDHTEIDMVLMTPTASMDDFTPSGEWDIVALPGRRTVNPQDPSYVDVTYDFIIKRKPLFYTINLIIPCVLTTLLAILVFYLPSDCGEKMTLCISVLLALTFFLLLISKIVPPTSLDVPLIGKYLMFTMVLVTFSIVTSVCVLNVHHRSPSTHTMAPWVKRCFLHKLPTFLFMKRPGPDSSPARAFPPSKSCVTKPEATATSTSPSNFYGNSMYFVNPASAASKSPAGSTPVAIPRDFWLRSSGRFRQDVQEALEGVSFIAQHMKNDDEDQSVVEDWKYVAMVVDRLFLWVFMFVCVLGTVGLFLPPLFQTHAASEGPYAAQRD

Compound: CNCC[C@H]1CC2CN3CCc4c([nH]c5ccccc45)[C@](C(=O)OC)(C2)[C@H]13 (racemic) [(±)-18-MAC, (±)-18-Methylaminocoronaridine]
- nH (Hill coefficient) (hα4β2 AChR): 1.40 ± 0.14
- hα4β2/hα3β4 IC50 ratio (selectivity) (hα4β2 AChR): 7.9 x-fold
- IC50 (hα4β2 AChR): 20.7 ± 3 µM
- IC50 (inhibitory potency) (hα7 AChR; GH3-hα7 cells, 5 min pre-incubation, 1.0 μM (±)-epibatidine): No effect

Compound: CCC1=C[C@@H]2CN3CCc4c([nH]c5ccccc45)[C@@](C(=O)OC)(C2)[C@@H]13 [(+)-Catharanthine, (+)-3,4-didehydrocoronaridine]
- nH (Hill coefficient) (hα4β2 AChR): 1.48 ± 0.25
- hα4β2/hα3β4 IC50 ratio (selectivity) (hα4β2 AChR): 18.5 x-fold
- hα4β2/hα3β4 IC50 ratio (selectivity) (hα4β2 AChR; listed as (+)-catharanthine): 18 x-fold
- nH (Hill coefficient) (hα7 AChR; [4]): 1.43 ± 0.20
- hα7/hα3β4 IC50 ratio (selectivity) (hα7 AChR): 32.0 x-fold
- hα7/hα3β4 IC50 ratio (selectivity) (hα7 AChR; listed as (+)-catharanthine): 32 x-fold
- Reversibility of inhibition of ACh-evoked currents after washing [1]: reversible inhibition
- IC50 [1]: 27 ± 4 µM
- Selectivity for hα3β4 over α1β1γδ AChRs (α1β1γδ AChR): 29 fold
- IC50 (hα3β4 AChR): 0.68 ± 0.1 µM

Compound: Clc1ccc(C2CC3CCC2N3)cn1 (racemic) [(±)-epibatidine, (±)-Epibatidine, reference compound]
- EC50 (hα7 AChR; read-out: EC50 (activation potency), agonist-induced Ca2+ influx, GH3-hα7 cells, n = 25): 0.026 ± 0.004 µM

Compound: (±)-18-hydroxycoronaridine [(±)-18-HC]
- nH (Hill coefficient) (hα4β2 AChR): 1.27 ± 0.06
- hα4β2/hα3β4 IC50 ratio (selectivity) (hα4β2 AChR): 8.8 x-fold
- IC50 (hα4β2 AChR): 24.8 ± 1.2 µM
- nH (Hill coefficient) (hα7 AChR): 1.64 ± 0.20
- hα7/hα3β4 IC50 ratio (selectivity) (hα7 AChR): 26.1 x-fold

Compound: CC(NC(C)(C)C)C(=O)c1cccc(Cl)c1 (stereo not shown) [bupropion, bupropion hydrochloride]
- nH (Hill coefficient) ([2]; desensitized state [in the presence of (−)-nicotine]): 0.75 ± 0.08
- nH (Hill coefficient) ([2]; resting state [no agonist]): 0.72 ± 0.05

Compound: 12-methoxyibogamine [(−)-ibogaine]
- AChR subtypes inhibited in voltage-clamp recordings (α3β4 and α4β2 AChRs): inhibits both α3β4 and α4β2 subtypes

Compound: COCCC1CC2CN3CCc4c([nH]c5ccccc45)C(C(=O)OC)(C2)C13.Cl (racemic) [(±)-18-MC, (±)-18-Methoxycoronaridine hydrochloride]
- nH (Hill coefficient) (hα4β2 AChR): 1.85 ± 0.17
- hα4β2/hα3β4 IC50 ratio (selectivity) (hα4β2 AChR): 4 x-fold and 4.3 x-fold
- nH (Hill coefficient) (hα7 AChR; [4]): 2.21 ± 0.50
- hα7/hα3β4 IC50 ratio (selectivity) (hα7 AChR): 23.6 x-fold
- Reversibility of inhibition of ACh-evoked currents after washing [1]: reversible inhibition
- IC50 [1]: 28 ± 6 µM
- IC50 (hα3β4 AChR): 1.47 ± 0.21 µM
- half-life (metabolism to 18-HC) [3]: ~1.67 h

— paper PMC5903430 (The international journal of biochemistry & cell biology, 2017)
